Laboratory results from ChEMBL document CHEMBL1139934, “Synthesis and biological activity of imidazopyridine anticoccidial agents: part I” (Eur J Med Chem, 2007).

How the values were obtained:
Eimeria tenella [1] = test: Anticococcidal activity against Eimeria tenella in Chick assessed as reduction in oocyte at 6.25 ppm relative to control; type: functional; set-up: scale not given: the % may be the effect or the level left
Summary of the method: (§1)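 Expanded Mini-Assay Coccidiosis (ExMAC) in chickens infected with E. tenella, E. acervulina, E. mitis and E. maxima. Compound given in the feed at the stated ppm. Efficacy for each species is scored 0 to 4 from the percent oocyst reduction relative to an untreated control. Where a compound was tested more than once, all values are reported.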

Eimeria mitis [2] = test: Anticococcidal activity against Eimeria mitis in Chick assessed as reduction in oocyte at 25 ppm relative to control; type: functional; set-up: scale not given: the % may be the effect or the level left; summary of the method: as §1
[3] = target: cGMP-dependent protein kinase (Eimeria tenella, UniProt Q8MMZ8); test: Inhibition of Eimeria tenella cGMP-dependent protein kinase by Ten_K assay
Summary of the method: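 Ten_K (Tenella Kinase) assay measuring inhibition of E. tenella PKG enzyme activity. Result expressed as the concentration giving 50% inhibition (IC50, nM). Where a compound was tested more than once, all values are reported.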

Eimeria acervulina [4] = test: Anticococcidal activity against Eimeria acervulina in Chick assessed as reduction in oocyte at 25 ppm relative to control; type: functional; set-up: scale not given: the % may be the effect or the level left; summary of the method: as §1
Eimeria acervulina [5] = test: Anticococcidal activity against Eimeria acervulina in Chick assessed as reduction in oocyte at 12.5 ppm relative to control; type: functional; set-up: scale not given: the % may be the effect or the level left; summary of the method: as §1
Eimeria maxima [6] = test: Anticococcidal activity against Eimeria maxima in Chick assessed as reduction in oocyte at 12.5 ppm relative to control; type: functional; set-up: scale not given: the % may be the effect or the level left; summary of the method: as §1
Eimeria acervulina [7] = test: Anticococcidal activity against Eimeria acervulina in Chick assessed as reduction in oocyte at 6.25 ppm relative to control; type: functional; set-up: scale not given: the % may be the effect or the level left; summary of the method: as §1
Eimeria tenella [8] = test: Anticococcidal activity against Eimeria tenella in Chick assessed as reduction in oocyte at 25 ppm relative to control; type: functional; set-up: scale not given: the % may be the effect or the level left; summary of the method: as §1
Eimeria tenella [9] = test: Anticococcidal activity against Eimeria tenella in Chick assessed as reduction in oocyte at 12.5 ppm relative to control; type: functional; set-up: scale not given: the % may be the effect or the level left; summary of the method: as §1
Eimeria mitis [10] = test: Anticococcidal activity against Eimeria mitis in Chick assessed as reduction in oocyte at 6.25 ppm relative to control; type: functional; set-up: scale not given: the % may be the effect or the level left; summary of the method: as §1
Eimeria mitis [11] = test: Anticococcidal activity against Eimeria mitis in Chick assessed as reduction in oocyte at 12.5 ppm relative to control; type: functional; set-up: scale not given: the % may be the effect or the level left; summary of the method: as §1
Eimeria maxima [12] = test: Anticococcidal activity against Eimeria maxima in Chick assessed as reduction in oocyte at 25 ppm relative to control; type: functional; set-up: scale not given: the % may be the effect or the level left; summary of the method: as §1
Eimeria maxima [13] = test: Anticococcidal activity against Eimeria maxima in Chick assessed as reduction in oocyte at 6.25 ppm relative to control; type: functional; set-up: scale not given: the % may be the effect or the level left; summary of the method: as §1

Chain of cGMP-dependent protein kinase (Q8MMZ8 whole entry): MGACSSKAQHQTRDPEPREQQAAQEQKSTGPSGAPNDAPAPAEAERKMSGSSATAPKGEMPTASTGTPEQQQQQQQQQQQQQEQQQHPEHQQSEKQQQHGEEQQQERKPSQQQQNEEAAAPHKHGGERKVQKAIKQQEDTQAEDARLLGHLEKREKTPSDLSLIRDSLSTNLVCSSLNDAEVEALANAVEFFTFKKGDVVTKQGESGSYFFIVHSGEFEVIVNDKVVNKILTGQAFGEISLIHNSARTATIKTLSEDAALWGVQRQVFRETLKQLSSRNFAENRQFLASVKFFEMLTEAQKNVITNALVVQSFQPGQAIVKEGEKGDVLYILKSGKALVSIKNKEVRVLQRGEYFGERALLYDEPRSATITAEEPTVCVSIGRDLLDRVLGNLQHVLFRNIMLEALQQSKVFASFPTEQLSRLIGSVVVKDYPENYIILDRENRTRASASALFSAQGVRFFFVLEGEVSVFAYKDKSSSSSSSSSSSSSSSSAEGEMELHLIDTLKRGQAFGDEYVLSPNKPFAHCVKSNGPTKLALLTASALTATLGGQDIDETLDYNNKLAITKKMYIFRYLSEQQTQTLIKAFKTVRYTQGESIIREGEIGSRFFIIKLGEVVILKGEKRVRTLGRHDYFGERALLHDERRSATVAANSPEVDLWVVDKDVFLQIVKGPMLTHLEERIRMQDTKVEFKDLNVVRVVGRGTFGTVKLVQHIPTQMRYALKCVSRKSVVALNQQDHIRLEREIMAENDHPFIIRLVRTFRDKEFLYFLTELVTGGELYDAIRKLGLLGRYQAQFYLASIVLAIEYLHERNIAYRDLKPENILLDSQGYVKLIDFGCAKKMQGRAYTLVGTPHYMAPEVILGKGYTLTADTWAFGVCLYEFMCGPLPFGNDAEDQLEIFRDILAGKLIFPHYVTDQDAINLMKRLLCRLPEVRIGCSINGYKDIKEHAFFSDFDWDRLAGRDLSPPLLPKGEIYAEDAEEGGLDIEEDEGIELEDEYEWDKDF

CN(C)Cc1ccn2c(-c3ccnc(N)n3)c(-c3ccc(F)cc3)nc2c1
<50%: Activity (Eimeria tenella [1]) | Activity (Eimeria acervulina [5]) | Activity (Eimeria acervulina [7]) | Activity (Eimeria mitis [10])
80%: Activity (Eimeria mitis [2]) | Activity (Eimeria acervulina [4]) | Activity (Eimeria maxima [6]) | Activity (Eimeria tenella [8]) | Activity (Eimeria tenella [9]) | Activity (Eimeria mitis [11]) | Activity (Eimeria maxima [12]) | Activity (Eimeria maxima [13])
0.23 nM: IC50 [3]

CCNc1nccc(-c2c(-c3ccc(F)cc3)nc3cc(CN(C)C)ccn23)n1
<50%: Activity (Eimeria tenella [1]) | Activity (Eimeria mitis [10]) | Activity (Eimeria mitis [11])
80%: Activity (Eimeria mitis [2]) | Activity (Eimeria acervulina [4]) | Activity (Eimeria acervulina [5]) | Activity (Eimeria maxima [6]) | Activity (Eimeria tenella [8]) | Activity (Eimeria tenella [9]) | Activity (Eimeria maxima [12]) | Activity (Eimeria maxima [13])
0.23 nM: IC50 [3]

CN(C)Cc1ccn2c(-c3ccnc(NC=O)n3)c(-c3ccc(F)cc3)nc2c1
0.45 nM: IC50 [3]
50%: Activity (Eimeria mitis [11])
<50%: Activity (Eimeria mitis [10])
80%: Activity (Eimeria tenella [1]) | Activity (Eimeria acervulina [5]) | Activity (Eimeria maxima [6]) | Activity (Eimeria acervulina [7]) | Activity (Eimeria tenella [9]) | Activity (Eimeria maxima [13])

CN(C)Cc1ccn2c(-c3ccnc(NCCCO)n3)c(-c3ccc(F)cc3)nc2c1
0.33 nM: IC50 [3]
80%: Activity (Eimeria tenella [1]) | Activity (Eimeria acervulina [5]) | Activity (Eimeria maxima [6]) | Activity (Eimeria tenella [9]) | Activity (Eimeria mitis [11]) | Activity (Eimeria maxima [13])
<50%: Activity (Eimeria acervulina [7]) | Activity (Eimeria mitis [10])

CN(C)Cc1ccn2c(-c3ccnc(NC4CCCC4)n3)c(-c3ccc(F)cc3)nc2c1
<50%: Activity (Eimeria maxima [13])
80%: Activity (Eimeria tenella [1]) | Activity (Eimeria acervulina [5]) | Activity (Eimeria maxima [6]) | Activity (Eimeria acervulina [7]) | Activity (Eimeria tenella [9]) | Activity (Eimeria mitis [11])
0.102 nM: IC50 [3]
50%: Activity (Eimeria mitis [10])

CN(C)Cc1ccn2c(-c3ccnc(NC(=O)C4CC4)n3)c(-c3ccc(F)cc3)nc2c1
<50%: Activity (Eimeria mitis [10]) | Activity (Eimeria maxima [13])
0.42 nM: IC50 [3]
80%: Activity (Eimeria mitis [2]) | Activity (Eimeria acervulina [4]) | Activity (Eimeria acervulina [5]) | Activity (Eimeria maxima [6]) | Activity (Eimeria acervulina [7]) | Activity (Eimeria tenella [8]) | Activity (Eimeria tenella [9]) | Activity (Eimeria mitis [11])
50%: Activity (Eimeria tenella [1]) | Activity (Eimeria maxima [12])

CN(C)Cc1ccn2c(-c3ccnc(NCc4cccc(F)c4)n3)c(-c3ccc(F)cc3)nc2c1
80%: Activity (Eimeria acervulina [4]) | Activity (Eimeria maxima [6]) | Activity (Eimeria maxima [12])
<50%: Activity (Eimeria tenella [1]) | Activity (Eimeria acervulina [7]) | Activity (Eimeria tenella [9]) | Activity (Eimeria mitis [10]) | Activity (Eimeria mitis [11]) | Activity (Eimeria maxima [13])
50%: Activity (Eimeria mitis [2]) | Activity (Eimeria acervulina [5]) | Activity (Eimeria tenella [8])
0.09 nM: IC50 [3]

Cc1cnc(N)nc1-c1c(-c2ccc(F)cc2)nc2cc(CN(C)C)ccn12
0.23 nM: IC50 [3]
80%: Activity (Eimeria mitis [2]) | Activity (Eimeria acervulina [4]) | Activity (Eimeria maxima [6]) | Activity (Eimeria tenella [8]) | Activity (Eimeria tenella [9]) | Activity (Eimeria mitis [11]) | Activity (Eimeria maxima [12]) | Activity (Eimeria maxima [13])
<50%: Activity (Eimeria tenella [1]) | Activity (Eimeria acervulina [5]) | Activity (Eimeria acervulina [7]) | Activity (Eimeria mitis [10])

CCCC(=O)Nc1nccc(-c2c(-c3ccc(F)cc3)nc3cc(CN(C)C)ccn23)n1
80%: Activity (Eimeria acervulina [5]) | Activity (Eimeria maxima [6]) | Activity (Eimeria tenella [9]) | Activity (Eimeria mitis [11]) | Activity (Eimeria maxima [13])
0.63 nM: IC50 [3]
<50%: Activity (Eimeria tenella [1]) | Activity (Eimeria acervulina [7]) | Activity (Eimeria mitis [10])

CN(C)Cc1ccn2c(-c3ccnc(NCc4c(F)cccc4F)n3)c(-c3ccc(F)cc3)nc2c1
50%: Activity (Eimeria tenella [8]) | Activity (Eimeria maxima [13])
80%: Activity (Eimeria mitis [2]) | Activity (Eimeria maxima [6]) | Activity (Eimeria maxima [12])
0.06 nM: IC50 [3]
<50%: Activity (Eimeria tenella [1]) | Activity (Eimeria acervulina [4]) | Activity (Eimeria acervulina [5]) | Activity (Eimeria acervulina [7]) | Activity (Eimeria tenella [9]) | Activity (Eimeria mitis [10]) | Activity (Eimeria mitis [11])

CN(C)Cc1ccn2c(-c3ccnc(NCCO)n3)c(-c3ccc(F)cc3)nc2c1
0.3 nM: IC50 [3]
80%: Activity (Eimeria mitis [2]) | Activity (Eimeria acervulina [4]) | Activity (Eimeria maxima [6]) | Activity (Eimeria tenella [8]) | Activity (Eimeria maxima [12])
50%: Activity (Eimeria tenella [9]) | Activity (Eimeria maxima [13])
<50%: Activity (Eimeria tenella [1]) | Activity (Eimeria acervulina [5]) | Activity (Eimeria acervulina [7]) | Activity (Eimeria mitis [10]) | Activity (Eimeria mitis [11])

CCCCC(=O)Nc1nccc(-c2c(-c3ccc(F)cc3)nc3cc(CN(C)C)ccn23)n1
50%: Activity (Eimeria acervulina [5]) | Activity (Eimeria tenella [9])
80%: Activity (Eimeria mitis [2]) | Activity (Eimeria acervulina [4]) | Activity (Eimeria maxima [6]) | Activity (Eimeria acervulina [7]) | Activity (Eimeria tenella [8]) | Activity (Eimeria maxima [12]) | Activity (Eimeria maxima [13])
<50%: Activity (Eimeria mitis [10])
0.25 nM: IC50 [3]
< 50%: Activity (Eimeria tenella [1])

CN(C)Cc1ccn2c(-c3ccnc(NC4CC4)n3)c(-c3ccc(F)cc3)nc2c1
80%: Activity (Eimeria mitis [2]) | Activity (Eimeria acervulina [4]) | Activity (Eimeria acervulina [5]) | Activity (Eimeria maxima [6]) | Activity (Eimeria acervulina [7]) | Activity (Eimeria tenella [8]) | Activity (Eimeria tenella [9]) | Activity (Eimeria maxima [12]) | Activity (Eimeria maxima [13])
<50%: Activity (Eimeria tenella [1]) | Activity (Eimeria mitis [10])
0.08 nM: IC50 [3]
50%: Activity (Eimeria mitis [11])

CN(C)Cc1ccn2c(-c3ccnc(NC4CCCCC4)n3)c(-c3ccc(F)cc3)nc2c1
50%: Activity (Eimeria acervulina [4]) | Activity (Eimeria mitis [11])
<50%: Activity (Eimeria acervulina [5]) | Activity (Eimeria acervulina [7]) | Activity (Eimeria mitis [10])
80%: Activity (Eimeria tenella [1]) | Activity (Eimeria mitis [2]) | Activity (Eimeria maxima [6]) | Activity (Eimeria tenella [8]) | Activity (Eimeria tenella [9]) | Activity (Eimeria maxima [12]) | Activity (Eimeria maxima [13])
0.12 nM: IC50 [3]

CCC(=O)Nc1nccc(-c2c(-c3ccc(F)cc3)nc3cc(CN(C)C)ccn23)n1
80%: Activity (Eimeria mitis [2]) | Activity (Eimeria acervulina [4]) | Activity (Eimeria maxima [6]) | Activity (Eimeria tenella [8]) | Activity (Eimeria tenella [9]) | Activity (Eimeria maxima [12])
<50%: Activity (Eimeria tenella [1]) | Activity (Eimeria acervulina [5]) | Activity (Eimeria acervulina [7]) | Activity (Eimeria mitis [10]) | Activity (Eimeria mitis [11])
0.3 nM: IC50 [3]

CN(C)Cc1ccn2c(-c3ccnc(NC(=O)C4CCCC4)n3)c(-c3ccc(F)cc3)nc2c1
< 50%: Activity (Eimeria tenella [1])
80%: Activity (Eimeria mitis [2]) | Activity (Eimeria acervulina [4]) | Activity (Eimeria tenella [8]) | Activity (Eimeria tenella [9]) | Activity (Eimeria mitis [11])
0.21 nM: IC50 [3]
<50%: Activity (Eimeria acervulina [5]) | Activity (Eimeria acervulina [7]) | Activity (Eimeria mitis [10])
